# Screening data: PubChem, Broad Institute
# This is a sample that favours compounds with a hit; in the whole collection about 2.2% have one here.
# dFosB act-1 – mouse delta FosB homodimer activation | purified delta FosB, TAMRA-CDK5 oligo fluorescence polarization; percent of positive-control signal above neutral wells | activation, % at 25 µM | actives 0.99% (n = 340,000) | P13346 | AID 493131;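 active = mean activation above about 17%, with every replicate also reaching it, limit read from the data, passing the limit was not always enough; inconclusive = only one of the two conditions met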
# Target sequence (P13346 whole entry, looked up): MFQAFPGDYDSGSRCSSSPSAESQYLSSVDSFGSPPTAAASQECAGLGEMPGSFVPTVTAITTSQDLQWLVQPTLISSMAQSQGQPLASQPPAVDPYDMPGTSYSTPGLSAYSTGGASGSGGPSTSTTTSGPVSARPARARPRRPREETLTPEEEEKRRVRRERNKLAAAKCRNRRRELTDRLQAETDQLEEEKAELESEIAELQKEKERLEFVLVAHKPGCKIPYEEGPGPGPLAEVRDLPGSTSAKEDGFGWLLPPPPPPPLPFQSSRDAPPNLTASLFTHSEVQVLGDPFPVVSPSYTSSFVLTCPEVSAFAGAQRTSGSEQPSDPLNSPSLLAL
# S100A4 MyoIIA – blocks human S100A4 binding to myosin IIA peptide; P26447; actives 0.14% (n = 360,000); inhibition, % at 10.7 µM; S100A4/TAMRA-MyoIIA peptide fluorescence polarization;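 active = mean inhibition of at least 70% across replicates, with every replicate also reaching that level; inconclusive = mean inhibition reaches 70% but some replicates fall short; inactive = mean inhibition below 70%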
# Target sequence (P26447 whole entry, looked up): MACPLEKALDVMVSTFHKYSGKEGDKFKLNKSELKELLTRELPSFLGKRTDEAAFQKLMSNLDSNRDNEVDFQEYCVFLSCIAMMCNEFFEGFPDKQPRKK
#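 assay system = human S100A4 monomer with TAMRA-labelled myosin IIA peptide | also added = labelled myosin peptide probe, 5 nM | incubation = 5 min between mix addition and reading | control set = DMSO and TFP controls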
# F508del corr – correctors of CFTR F508del function in bronchial epithelial cells. AID 720511. CFBE cells, YFP halide quenching; stimulated with forskolin plus potentiator P3; % fluorescence drop versus neutral controls. actives 0.36% (n = 350,000). activity (quench increase), % at 7.58 µM;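 active = mean added fluorescence quench of at least 8% versus neutral control, with both replicates also reaching 8%; inconclusive = only one of the mean or replicate conditions met; inactive = mean below 8% and not both replicates reaching 8%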;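 note: cells transiently co-express mutant CFTR-F508del with the halide-sensitive YFP; corrector assay measuring rescue of mutant channel to the surface after 24 h compound exposure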
# FGF22 binding – FGF22 (human) thermal shift binding; recombinant FGF22 thermal shift, SYPRO orange fluorescence; percent of sucrose octasulfate shift, DMSO zero; activity (Tm shift, normalised), % at 9.99 µM; actives 1.5% (n = 340,000);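 active = mean Tm shift, scaled 0 neutral to 100 positive control, at about 1.3% or above, every replicate too, limit read from the data; inconclusive = no clear call, values can overlap the other calls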
# Target sequence (Q9HCT0 whole entry, looked up): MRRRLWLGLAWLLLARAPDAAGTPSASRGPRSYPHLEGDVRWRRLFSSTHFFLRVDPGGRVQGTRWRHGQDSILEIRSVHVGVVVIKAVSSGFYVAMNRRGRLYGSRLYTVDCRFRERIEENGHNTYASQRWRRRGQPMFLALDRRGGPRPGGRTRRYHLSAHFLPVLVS
# dFosB act-2 – activators of mouse delta FosB homodimer DNA binding. activation, % at 24.9 µM. purified delta FosB, TAMRA-CDK5 oligo fluorescence polarization; normalised: neutral wells 0, positive control 100. 2,400 tested, under 10 active. shares compounds with dFosB act-1;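 active = highest replicate activation at or above 34% and every replicate reaching that threshold; inconclusive = meets only one of the two criteria; inactive = meets neither criterion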;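 note: higher polarization means more probe DNA bound by delta FosB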
# Starred values were filed as active, the others as inactive; ? = inconclusive; / = no result given.
SMILES,dFosB act-1,S100A4 MyoIIA,F508del corr,FGF22 binding,dFosB act-2
COc1ccc(COCC23N=C4SCc5ccccc5CN4[C@H](c4ccccc4O2)[C@H]3CO)cc1,/,-3.7,3.7,-0.2,/
COCC(=O)N1CCC2(CC1)CN(Cc1ccccn1)[C@@H](CO)c1[nH]c3cc(OC)ccc3c12,/,/,1.2,-0.1,/
COc1ccc(CCNC(=O)C(=O)NCc2ccc(Cl)cc2)cc1OC,42.5*,-16.4,0.9,0.3,-5.1
O=C(Nc1ccc(-c2nc3ccccc3[nH]2)cc1)c1cccc(N2C(=O)CCC2=O)c1,35.7*,/,/,/,1.9
COCCn1c(=NC(=O)/C=C/c2ccccc2Cl)sc2cc(NC(C)=O)ccc21,26.5*,/,/,/,-2.2
NC(N)=NS(=O)(=O)c1ccc(NC(=S)NC(=O)/C=C/c2ccccc2)cc1,22.2*,1.1,3.3,-0.2,2.7
O=C(Cn1nc(C(=O)O)c2ccccc2c1=O)Nc1cccc(S(=O)(=O)N2CCCCCC2)c1,32.3*,1.1,2.4,0.2,-0.9
C[C@H](CO)N1C[C@H](C)[C@H](CN(C)Cc2ccccn2)Oc2ncc(C#Cc3cccc(F)c3)cc2C1=O,/,-8.2,4.6,0.2,/
C/C(=N\NC(=O)c1ccncc1)c1cccc(NC(=O)c2ccc(C(C)(C)C)cc2)c1,-11.8,0.6,-2.0,0.0,/
Cc1cc(C(=O)Nc2cccc(S(=O)(=O)N3CCCCC3)c2)c2ccccc2n1,-9.1,-5.6,-0.9,0.1,/
CCOC(=O)Nc1ccc2c(COC(=O)c3ccccc3O)cc(=O)oc2c1,-9.4,2.0,-1.9,-0.3,/
COC(=O)c1cccc(NC(=O)NC(=O)c2ccc(Cl)cc2)c1,41.1*,1.6,7.3,0.1,3.1
COc1ccc2oc(=O)c(-c3cn4ccc(C)cc4n3)cc2c1,26.2*,3.6,2.2,0.1,4.5
CN(C)C(=O)c1cccc(-c2ccc3c(c2)[C@@H]2[C@@H](CCN2C(=O)Cc2ccncc2)[C@@H](CO)N3)c1,/,/,1.8,0.5,/
CN1CCc2cc3c(c4c2[C@H]1[C@H](O)c1ccccc1-4)OCO3,31.6*,32.7,2.6,-0.2,-0.8
COCC#Cc1ccc([C@H]2[C@H](CO)N3C(=O)CN(C(=O)C4CCCC4)C[C@@H]23)cc1,/,-0.1,-0.9,/,/
CSCCC(NS(=O)(=O)c1ccc2c(c1)c(=O)n(C)c(=O)n2C)C(=O)NC1CCN(Cc2ccccc2)CC1 (configuration not stated),-0.3,2.5,-1.4,0.7,/
COc1ccc2cc(C(=O)Nc3ccc(Cl)cc3)sc(=O)c2c1OC,70.7*,/,/,/,5.4
O=C(Nc1ccc(F)cc1)C1CCN(c2ncnc3c2nc2n3CCCCC2)CC1,47.9*,-1.0,-2.9,-0.2,2.6
CCC(=O)Nc1cccc(NC(=O)c2ccc3c(c2)OCO3)c1,28.4*,/,/,/,0.9
CSc1nc2ccc(NC(=O)C3=NN(c4ccccc4)C(=O)CC3)cc2s1,-4.5,-1.4,-3.1,0.2,/
COc1ccccc1NC(=O)N(C)C[C@H]1Oc2cc(Br)ccc2S(=O)(=O)N([C@@H](C)CO)C[C@H]1C,/,15.0,2.1,-0.2,/
Cc1c(Cl)cccc1NC(=O)CC1Sc2ccccc2NC1=O (configuration not stated),46.4*,1.7,-1.8,-0.3,1.8
CCNC(=O)COC(=O)CCC(=O)c1cccs1,-4.6,-7.0,0.5,0.2,/
COc1ccc(COCC(O)CN2CCC(CN3C(=O)c4cccc5cccc(c45)C3=O)CC2)cc1OC (configuration not stated),27.6*,/,/,/,5.3
SMILES,dFosB act-1,S100A4 MyoIIA,F508del corr,FGF22 binding,dFosB act-2
Cc1ccc(NC(=O)C(OC(=O)c2ccc(F)cc2)c2ccccc2)cc1Cl (configuration not stated),-0.3,-2.3,/,0.1,/
COc1cc(/C=C(/C#N)c2nc3ccccc3[nH]2)ccc1OCC(=O)Nc1ccccc1C,-7.0,4.1,-0.7,0.2,/
O=C(Nc1ccc(S(=O)(=O)Nc2nccs2)cc1)c1cccc(N2C(=O)c3ccccc3C2=O)c1,-13.4,-5.2,2.5,-0.2,/
Cc1noc(C)c1S(=O)(=O)Nc1ccc2c(c1)C(=O)N([C@H](C)CO)C[C@@H](C)[C@@H](CN(C)C(=O)Cc1ccccc1)OCCCC[C@H](C)O2,/,1.3,-1.0,-0.9,/
O=C(CSc1nc(-c2ccccc2)cc(=O)[nH]1)NCc1ccc2c(c1)OCO2,48.6*,/,/,/,3.2
Cc1noc(C)c1NC(=O)N(C)C[C@@H]1Oc2c(NS(=O)(=O)c3ccc(Cl)cc3)cccc2C(=O)N([C@@H](C)CO)C[C@@H]1C,/,10.2,-0.5,-0.1,/
CSc1ccccc1NC(=O)Cn1nnc(-c2ccc(S(C)(=O)=O)cc2)n1,29.9*,-3.4,1.6,0.3,5.5
Cc1noc(C)c1NC(=O)N(C)C[C@@H]1OCCCC[C@@H](C)Oc2ccc(NC(=O)Nc3ccccc3)cc2C(=O)N([C@@H](C)CO)C[C@@H]1C,/,/,-0.9,0.3,/
Cc1cc(C)c2cc(CN(CCN3CCCC3)C(=O)Nc3ccc(F)cc3)c(=O)[nH]c2c1,31.3*,/,/,/,-7.9
COc1cc2ccccc2cc1C(=O)N(CCN(C)C)c1nc2ccc(Br)cc2s1,44.0*,-2.5,1.2,0.0,4.7
COc1cccc2c1[C@@H]1CN(CCCCn3c(=O)[nH]c4c(sc5ncc(-c6ccccc6)nc54)c3=O)C[C@@H]1CO2,39.5*,-5.1,-1.5,-0.3,-0.4
CC(=O)Nc1sc(C)c(C)c1C(=O)OCC(=O)NCc1ccc(Cl)cc1,89.6*,-20.8,-2.1,0.0,3.3
O=C(O)c1cnc(-c2ccccc2)nc1-c1ccccc1,0.2,-1.0,-0.3,0.0,/
O=C(CCn1c(=O)c2cccn2c2cccnc21)NCc1cccc(Cl)c1,21.2*,-24.0,-2.7,-0.1,-0.3
O=C(Nc1ccc(Cl)cc1)Nc1nc(-c2ccccc2)cs1,29.8*,2.6,-2.5,0.2,5.6
Cc1c(NC(=O)c2cc(-n3cnnc3)ccc2Cl)cccc1-c1nc2ccccc2s1,31.5*,/,/,/,-0.5
COc1ccc(NC(=O)COC(=O)c2ccc(-n3cnnn3)cc2)cc1Cl,34.7*,-4.8,0.0,0.0,-15.4
C[C@@H]1CN([C@@H](C)CO)C(=O)c2cc(C#C[C@@H](C)O)cnc2O[C@@H]1CN(C)Cc1ccc(-c2ccccc2)cc1,/,21.3,0.0,-0.1,/
COc1ccc(Cn2c(C)c(C)c(C#N)c2NC(=O)Nc2cccc(C)c2)cc1,62.8*,/,/,/,3.1
Cc1ccc(S(=O)(=O)N(C)C[C@@H]2OCCCC[C@H](C)Oc3ccc(NS(=O)(=O)c4cccs4)cc3C(=O)N([C@H](C)CO)C[C@H]2C)cc1,/,-13.8,-3.9,-0.2,/
CO[C@H]1CN(C)C(=O)c2cc(NC(=O)c3cnccn3)ccc2OC[C@@H](C)N(C(C)=O)C[C@@H]1C,/,0.8,0.2,0.0,/
Cc1ccccc1C(=O)NNC(=O)CSc1nc(-c2ccccc2)cc(=O)[nH]1,40.3*,5.8,-1.0,0.3,3.8
CCCNC(=O)Nc1ccc2c(c1)C(=O)N(C)[C@H]1CC[C@H](CC(=O)Nc3cccc(C)c3)O[C@@H]1CO2,/,9.9,0.3,0.1,/
COc1ccc(N2CCc3c(C)nc4c(OC)cc(OC)cc4c32)cc1,38.3*,3.5,10.7*,0.4,1.0
CS(=O)(=O)N1CC2(C1)[C@@H](c1ccccc1)[C@H](CO)N2Cc1ccccn1,/,13.1,-0.4,-0.5,/
C/C(=N\NC(=O)COc1ccccc1[N+](=O)[O-])c1cccc(NC(=O)c2ccncc2)c1,21.3*,-6.3,0.3,0.0,3.0
